Calb FLC – C. albicans growth modulation with fluconazole; C. albicans CaCi-2 (fluconazole-resistant clinical isolate) + fluconazole, Alamar Blue growth, 48 h; hit rate 0.57% among 300,000; growth inhibition, % (test concentration not listed);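 active = growth inhibition above about 58% in most replicates, limit read from the data, passing the limit was not always enough; inconclusive = exactly half the replicates above a set limit; inactive = most replicates below a set limit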;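 also: all wells also contain fluconazole at 8 µg/ml as a sub-toxic cotreatment; 0% = median of DMSO wells and 100% = median of geldanamycin control wells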
T cruzi inh – T. cruzi replication inhibition; hit rate 1.4% among 300,000; inhibition, % (no concentration beside the values); T. cruzi beta-gal in NIH3T3, luminescence, 90 h;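 active = mean inhibition across valid replicates above about 55%, limit read from the data; inconclusive = mean below that limit but half or more replicates reach it; inactive = mean below it, under half of replicates reach it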;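 also: signal also drops with host cell toxicity which is not excluded here; 0% = plate median of DMSO wells and 100% = zero luminescence signal; higher percent means less beta-gal luminescence so fewer parasites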
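Assay system: NIH/3T3 host cells with β-galactosidase reporter T. cruzi; input: 5,000 host fibroblasts per well; compound: single 50 nL compound addition per well in DMSO; timing: ≥90 h infection period, 3 h prior cell attachment; measured by: GalScreen β-gal luminescence, detergent lysis, 60 min; evaluation: percent inhibition of parasite-derived β-gal signal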
Beta cell apopt – blocks beta cell apoptosis; hit rate 0.8% among 300,000; INS-1E cytokine-induced death, ATP luminescence, 48 h; percent of positive-control rescue, neutral wells zero; protection from apoptosis, % (no concentration beside the values);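 active = Every replicate reaches about 75%, or at least half do and their mean reaches it too, limit read from the data; inconclusive = At least half of replicates reach the limit but their mean does not; inactive = Under half of replicates reach the limit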;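 also: 0% = cytokine-treated negative control wells and 100% = positive control rescue; higher means more ATP so stronger rescue from cytokine killing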
Mdm2-MdmX inh – inhibitors of human Mdm2/MdmX interaction; O15151+Q00987; SaOS-2 split-luciferase Mdm2/MdmX complementation, luminescence; hit rate 3% among 330,000; inhibition, % at 8 µM; AID 485346;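 active = inhibition of at least 50% at 8 µM in the primary screen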
Target sequence (O15151 whole entry, looked up): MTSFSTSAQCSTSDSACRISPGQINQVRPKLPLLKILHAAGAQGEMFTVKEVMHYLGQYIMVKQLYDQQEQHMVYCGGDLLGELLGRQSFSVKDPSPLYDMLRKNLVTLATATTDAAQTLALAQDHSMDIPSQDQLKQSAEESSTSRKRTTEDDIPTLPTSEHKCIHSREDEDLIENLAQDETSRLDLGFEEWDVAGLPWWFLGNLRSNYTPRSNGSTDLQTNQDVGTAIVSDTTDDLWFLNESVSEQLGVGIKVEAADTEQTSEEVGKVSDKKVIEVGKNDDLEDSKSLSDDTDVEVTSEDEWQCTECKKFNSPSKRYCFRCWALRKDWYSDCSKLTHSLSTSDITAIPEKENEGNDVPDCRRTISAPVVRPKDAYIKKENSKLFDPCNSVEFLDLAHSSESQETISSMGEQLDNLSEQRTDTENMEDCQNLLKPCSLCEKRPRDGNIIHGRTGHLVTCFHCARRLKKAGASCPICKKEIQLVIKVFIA
Target sequence (Q00987 whole entry, looked up): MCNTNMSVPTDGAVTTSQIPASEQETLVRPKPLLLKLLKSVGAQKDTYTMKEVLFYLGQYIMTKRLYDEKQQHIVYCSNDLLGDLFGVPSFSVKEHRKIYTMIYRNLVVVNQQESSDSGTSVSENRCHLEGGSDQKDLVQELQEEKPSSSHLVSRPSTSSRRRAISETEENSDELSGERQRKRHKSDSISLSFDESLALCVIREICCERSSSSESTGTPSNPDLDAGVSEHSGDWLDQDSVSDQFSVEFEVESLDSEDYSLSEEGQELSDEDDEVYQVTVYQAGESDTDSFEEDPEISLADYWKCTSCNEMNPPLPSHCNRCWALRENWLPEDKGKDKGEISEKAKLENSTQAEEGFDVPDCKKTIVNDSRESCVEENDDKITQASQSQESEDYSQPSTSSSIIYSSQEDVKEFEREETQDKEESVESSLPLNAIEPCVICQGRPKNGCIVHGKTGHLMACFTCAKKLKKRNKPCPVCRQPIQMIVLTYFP
CSC inhib – cancer stem cell inhibition | cancer stem cell-like cells viability, luminescence | inhibition, % at 7.5 µM | hit rate 1.1% among 300,000 | AID 2717; in the data active = inhibition above about 75%; inconclusive = no clear call, values can overlap the other calls; tested in HMLE shEcad cells
NALP3 yeast inh – blocks the NALP3 inflammasome reconstituted in yeast; inhibition, % at 10 µM; AID 2825; hit rate 0.39% among 330,000; Yeast reconstituted NLRP3/ASC/caspase-1, beta-gal luminescence, 24 h;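 active = inhibition of 50% or more; inactive = inhibition below 50%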;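 also: plate controls were induced DMSO wells for no effect and uninduced yeast grown without galactose for full effect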
NALP3 yeast conf – NALP3 inhibition confirmation in yeast. shares compounds with NALP3 yeast inh. yeast expressing human NALP3, luminescence. inhibition, % at 10 µM. hit rate 81% among 1,300; in the data active = inhibition above about 48%
Casp1 ASC ctr – counter-screen for NALP3 inhibitors: yeast caspase-1-ASC; inhibition, % at 10 µM; hit rate 66% among 1,000; yeast expressing Caspase-1-ASC, luminescence counter screen; AID 488784; shares compounds with NALP3 yeast inh
NALP3 yeast rt – retest-confirmed inhibitor of NALP3 in yeast. AID 488794. shares compounds with NALP3 yeast inh. inhibition, % at 10 µM. hit rate 53% among 1,000. yeast expressing human NALP3, luminescence read-out
Starred values were filed as active, the others as inactive; u = inconclusive; x = no result shown. The list is not random: actives were taken first. Their share in the collection is about 5.3%. Rule as the data show it, unless noted: active = inhibition above about 50%; inactive = the rest.

SMILES | Calb FLC | T cruzi inh | Beta cell apopt | Mdm2-MdmX inh | CSC inhib | NALP3 yeast inh | NALP3 yeast conf | Casp1 ASC ctr | NALP3 yeast rt
O=C(Nc1cccc(Cl)c1)N1CCc2ccccc2C1 | -14.4 | -8.1 | 1.8 | -46.5 | 1.3 | 65.9* | 84.8* | 74.2* | 75.0*
CCOc1ccc(S(=O)(=O)N(C)c2ccc(OCC(=O)N3c4ccc(C)cc4C4CN(C)CCC43)cc2)cc1 (stereo not given) | -0.5 | 48.4 | -4.6 | 11.5 | 1.5 | -0.2 | x | x | x
c1ccc(-c2ccc(-c3ccccn3)s2)nc1 | 0.6 | -2.0 | 5.8 | -101.8 | -6.7 | 52.4* | 55.5* | 49.7 | 24.2
O=C(NCCCCc1ccccc1)c1cccc(Br)c1 | -10.3 | 0.7 | 0.5 | -1.8 | -9.1 | 52.9* | 68.8* | 57.4* | 39.8
Cc1nc(Nc2ccccc2)c2oc3ccc(Cl)cc3c2n1 | -2.1 | 15.3 | 12.6 | -4.3 | -0.9 | 16.2 | x | x | x
Cc1c(C=O)c2ccccn2c1C(=O)c1ccccc1 | -2.2 | 35.7 | -2.4 | 26.8 | -12.0 | 55.8* | 58.6* | 54.9* | 41.5
O=C(O)CCCCCNCc1c(Cl)cccc1Cl | -5.3 | -10.1 | -1.3 | 14.2 | -15.1 | -5.5 | x | x | x
CNc1nc(N)c([N+](=O)[O-])c(Nc2cccc(Cl)c2)n1 | 17.6 | -26.4 | -3.9 | 24.5 | -14.9 | 60.4* | 65.9* | x | x
c1ccc(Oc2cc(-c3ccccc3)ncn2)cc1 | -2.5 | -4.4 | 3.4 | -3.2 | -10.6 | 52.1* | 46.8 | 70.8* | 54.6*
Cc1ccc(S(=O)(=O)C2C(=O)N(C)C3(C)CC2c2ccccc2O3)cc1C (stereo not given) | -11.6 | 3.5 | -8.9 | -3.2 | -2.9 | 13.7 | x | x | x
CC1CN(c2nc(N(C)c3ccccc3)nc(N)c2[N+](=O)[O-])CC(C)O1 (stereo not given) | 2.8 | 18.1 | -1.9 | -17.7 | 3.3 | 53.5* | 44.0 | 39.5 | 44.0
O=C(OCCCc1cc2ccccc2c(=O)o1)c1ccc2c(c1)OCO2 | x | x | -6.8 | -2.5 | 0.8 | 53.1* | 37.4 | 29.8 | 29.8
O=c1c(Cc2c(F)cccc2Cl)c(O)ccn1CC1CCCO1 (stereo not given) | -5.8 | -11.9 | -3.9 | 6.5 | 19.7 | -1.9 | x | x | x
Cc1onc(-c2c(F)cccc2Cl)c1C(=O)N(C)C1CCCCC1 | -8.4 | 3.3 | 1.6 | 13.6 | 7.3 | 4.4 | x | x | x
O=C(/C=C\c1ccccc1)Oc1cccc2cccnc12 | -31.4 | 14.8 | -4.2 | -1.3 | 8.0 | 52.9* | 42.0 | 40.8 | 36.6
CCNC(=O)NC(=O)C(C)OC(=O)c1oc2ccccc2c1CSC1CCCCC1 (stereo not given) | -8.9 | 25.2 | 4.1 | 14.8 | 17.7 | -7.5 | x | x | x
Cc1ccccc1C(=O)Nc1scc(-c2ccc(Br)cc2)c1C(=O)O | 18.9 | -16.0 | 5.9 | 11.9 | 26.5 | 68.2* | 76.7* | 21.4 | 27.6
O=C(NC1CC1)C1CCCN1S(=O)(=O)c1ccc2ccccc2c1 (stereo not given) | 8.0 | -8.2 | -2.3 | 31.8 | 34.6 | 1.2 | x | x | x
CC(C)(C)c1ccc(-c2nnc(SC3CCOC3=O)n2Cc2ccccc2)cc1 (stereo not given) | 0.5 | 4.4 | -5.7 | 27.2 | -9.4 | -6.6 | x | x | x
CCc1sc(C(=O)Nc2nccs2)cc1C | 12.1 | 11.7 | 0.7 | -134.8 | 14.6 | 53.1* | 72.2* | 81.3* | 69.9*
O=C(/C=C/c1ccnc2ccccc12)c1cccs1 | 65.6 | 6.4 | -5.4 | -30.7 | 85.7* | 53.2* | 72.5* | x | x
Cc1c(C=O)c2ccccn2c1C(=O)c1ccc(F)cc1 | -0.3 | 9.6 | -4.3 | 41.6 | -6.4 | 59.3* | 71.8* | 60.0* | 54.2*
Cc1nc2cc(NC(=O)c3ccc(Br)s3)ccc2s1 | 1.3 | 13.0 | -3.5 | -230.3 | -7.8 | 51.2* | 69.2* | 44.4 | 40.5
Cc1ccc(S(=O)(=O)N/N=C\c2ccc([N+](=O)[O-])o2)cc1C | 7.3 | 7.2 | 0.9 | 18.5 | 5.7 | 7.8 | x | x | x
COc1ccc(/C=C2\CCCC3C2=NN(C(=O)c2scnc2C)C3c2ccc(OC)c(OC)c2)cc1OC (stereo not given) | 0.0 | 25.0 | 3.1 | 13.6 | -20.2 | 1.5 | x | x | x
SMILES | Calb FLC | T cruzi inh | Beta cell apopt | Mdm2-MdmX inh | CSC inhib | NALP3 yeast inh | NALP3 yeast conf | Casp1 ASC ctr | NALP3 yeast rt
Cc1c(C(=O)Nc2cccc(F)c2)cnn1-c1ccccc1 | -14.6 | 8.4 | 3.9 | -92.0 | 1.4 | 55.4* | 71.6* | 71.2* | 64.1*
CCOC(=O)/C(=C\Nc1ccccc1C(F)(F)F)Sc1ncc(C(F)(F)F)cc1Cl | 6.7 | 5.8 | 8.6 | -2.5 | -0.9 | 11.7 | x | x | x
COc1cccc(CNc2ccc([N+](=O)[O-])cc2C)c1 | 1.8 | -4.6 | 2.1 | 3.0 | 14.8 | 14.5 | x | x | x
O=C1/C(=C/c2cccs2)SC(=S)N1c1cccc(O)c1 | 29.5 | 1.5 | -1.4 | -20.0 | 6.0 | 80.5* | 88.0* | 93.5* | 87.7*
Oc1ccccc1-c1cc(-c2ccccc2)no1 | -4.2 | -2.1 | 0.5 | -192.9 | 8.0 | 54.7* | 60.3* | 58.5* | 55.8*
COc1ccc(-n2c(=O)cc(N3CCCCCC3)[nH]c2=O)cc1 | -7.1 | -25.9 | 2.1 | -15.1 | -0.6 | -0.5 | x | x | x
CCOC(=O)c1ccc(NC(=O)NC2CC3CCC(C2)N3C(=S)NC)cc1 (stereo not given) | 10.6 | -6.4 | -4.0 | -18.0 | 8.4 | 8.0 | x | x | x
O=C(N/N=C/C(Br)=C/c1ccccc1)c1cccs1 | -4.8 | 3.7 | 2.5 | -184.7 | 53.3 | 50.1* | 63.0* | x | x
O=C(Nc1scc(-c2ccccc2)c1C(=O)O)c1ccc(F)cc1 | -3.0 | -16.6 | -0.2 | -11.7 | -9.4 | 60.7* | 73.5* | 48.0 | 60.5*
Cc1ccc(N2NC(=O)/C(=C/c3ccc(-c4ccc(Cl)c(C(=O)O)c4)o3)C2=O)cc1C | 1.5 | -9.0 | x | -12.8 | -0.5 | 7.1 | x | x | x
Cn1c(SCc2nc(-c3ccc(Br)cc3)no2)nnc1-c1ccco1 | 33.6 | 17.8 | 1.4 | 13.8 | -2.0 | 58.1* | 70.8* | 60.6* | 48.8
c1ccc2c(c1)CCN(c1nc3cc4c(cc3s1)OCO4)C2 | 3.0 | 0.8 | 17.1 | -234.7 | 15.9 | 55.8* | 51.6* | 41.5 | 40.0
Oc1ccc(F)c2cccnc12 | 0.7 | -8.7 | -5.5 | 3.6 | 8.3 | 9.9 | x | x | x
Cc1c(/C=N/Nc2ccc(F)cc2)c(O)n(C)c(=O)c1C#N | 14.0 | -10.9 | -1.4 | -33.7 | 22.8 | 16.8 | x | x | x
CC(=O)N1N=C(c2ccc3ccccc3c2)OC1(C)C | u | -13.9 | 3.0 | 18.7 | -2.7 | 63.1* | 33.8 | x | x
N#Cc1nc(-c2ccccc2F)oc1NCCc1ccccc1 | 20.7 | 27.8 | 6.8 | 0.6 | 4.9 | 31.2 | x | x | x
O=C(CCCc1ccccc1)NCc1ccc(F)cc1 | -18.9 | -2.5 | 2.1 | -14.1 | 6.9 | 8.3 | x | x | x
O=C(CN1CCOCC1)Nc1cc([N+](=O)[O-])ccc1Cl | -33.3 | -10.2 | -3.3 | 22.8 | -2.9 | 8.5 | x | x | x
Cc1cc(C)c2cc(CN(Cc3nnnn3C3CCCCC3)CC3CCCO3)c(=O)[nH]c2c1 (stereo not given) | 15.8 | -3.0 | -0.7 | 13.6 | -17.9 | 16.5 | x | x | x
O=C(O)c1cccc(Nc2ncnc3ccc(Br)cc23)c1 | -10.2 | -6.9 | -2.6 | -16.8 | -9.6 | 2.9 | x | x | x
CCc1ccc(C(=O)NNc2ccc(C)c(Cl)c2)cc1 | -8.5 | u | 21.2 | -3.3 | 41.4 | 53.2* | 53.2* | 46.4 | 29.1
O=C(O)COc1ccccc1C(Nc1ccccn1)c1cc(Cl)c2cccnc2c1O (stereo not given) | -2.3 | -6.3 | -7.6 | 6.1 | 19.0 | 16.9 | x | x | x
